# Compound activity: PubChem BioAssay, Johns Hopkins Ion Channel Center
# An excerpt weighted towards active compounds, which were near 3.5% of everything screened.
# RGS4 block: human RGS4 inhibition; AID 463165; B-score at 10 µM; HEK293 M3R/RGS4 inducible, Fluo-4 calcium flux; stronger effect = higher value; triggered by carbachol at its EC20; 310,000 tested, 0.45% active;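 active = B-score, a plate-corrected calcium signal, over three deviations above library mean, with baseline fluorescence within five deviations of library mean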;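 note: RGS4 expression induced by doxycycline in cells with stable M3 receptor; B-score is computed from the integrated fluorescence ratio over baseline after carbachol; higher B-score means a larger calcium signal and so more RGS4 inhibition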
# Target sequence (P49798 whole entry, looked up): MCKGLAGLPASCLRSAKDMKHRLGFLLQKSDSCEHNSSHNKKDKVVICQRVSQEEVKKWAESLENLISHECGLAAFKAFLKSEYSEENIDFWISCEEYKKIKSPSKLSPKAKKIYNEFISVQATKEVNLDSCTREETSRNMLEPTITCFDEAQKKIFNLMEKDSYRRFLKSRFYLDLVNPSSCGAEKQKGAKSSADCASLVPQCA
# MrgX1 PAM: human MrgX1 positive allosteric modulation, primary screen; AID 588675; Q96LB2; B-score at 10 µM; 310,000 tested, 0.63% active; MrgX1-HEK293, Fluo-4 calcium flux, FDSS; stronger effect = higher value;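 active = plate-corrected calcium response at least 3 library SD above typical, normal starting fluorescence, not activating the receptor alone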;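 note: compound read alongside a low EC10 to EC30 dose of BAM8-22 agonist; peak minus trough fluorescence over baseline measured at the second addition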
# Target sequence (Q96LB2 whole entry, looked up): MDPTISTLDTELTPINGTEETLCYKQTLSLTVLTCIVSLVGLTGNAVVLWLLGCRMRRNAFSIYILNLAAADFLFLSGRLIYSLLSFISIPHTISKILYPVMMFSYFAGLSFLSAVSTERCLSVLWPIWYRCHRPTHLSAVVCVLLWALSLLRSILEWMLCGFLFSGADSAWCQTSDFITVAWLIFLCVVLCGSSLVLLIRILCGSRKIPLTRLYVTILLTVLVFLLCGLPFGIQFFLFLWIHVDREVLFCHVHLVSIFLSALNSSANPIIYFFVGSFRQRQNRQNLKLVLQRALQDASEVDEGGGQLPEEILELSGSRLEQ
# RGS4 pot: potentiators or activators of RGS4; HEK293 M3R/inducible RGS4, carbachol calcium flux Fluo4; stronger effect = lower value; 310,000 tested, 0.92% active; B-score at 10 µM; AID 463111;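 active = B-score of the integrated calcium signal more than 4 SD below the library mean, with starting fluorescence not abnormally high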;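 note: negative B-score means reduced calcium response which marks RGS4 activation or potentiation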
#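 Reagent: ECmax carbachol challenge; Test system: M3R-expressing HEK293 line, RGS4 induced by doxycycline; Schedule: overnight RGS4 induction, 30 min dye load 37 °C, 20 min compound RT; Detection: calcium dye Fluo4 fluorescence; Read-out: Agonist-evoked peak-minus-minimum fluorescence over baseline, integrated ratio, B score.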
# MrgX1 antagonist: antagonists of human MrgX1 receptor; AID 588676; MRGX1-HEK293 calcium flux, Fluo-4, BAM8-22 antagonism; stronger effect = lower value; B-score at 10 µM; 310,000 tested, 1.3% active;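 active = calcium-response B-score plate-corrected more than 3 library SD below zero, starting fluorescence within 5 deviations, no agonist response on first addition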;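 note: peak minus trough fluorescence over baseline after final BAM8-22 challenge near maximal dose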
# MrgX1 ag: activates human MrgX1 receptor signaling. Q96LB2. MrgX1-HEK293 cells, Fluo-4 calcium fluorescence, agonist mode; stronger effect = higher value. B-score at 10 µM. 310,000 tested, 0.44% active. AID 588627;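 active = calcium response B-score plate-corrected fluorescence ratio at least 3 library SD, with starting fluorescence B-score inside 5 SD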
#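 Material: MrgX1-expressing HEK293 cells; input: 15,000 cells per well; doses: test compound given as first of three sequential additions; schedule: overnight plating before 1 h dye loading; technique: Fluo-4 NW calcium-flux fluorescence, kinetic read; evaluation: baseline-normalised fluorescence change ratio, B-scored; control set: plate-wise positive and negative controls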
# MrgX1 antag conf: reconfirmed antagonist of human MrgX1 receptor signaling | MrgX1-HEK293, BAM8-22 calcium flux, Fluo-4; stronger effect = lower value | shares compounds with MrgX1 antagonist | 2,300 tested, 19% active | remaining BAM8-22 calcium response % of control (stronger effect = lower value), % at 10 µM;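 active = remaining agonist calcium response no higher than 100% minus 3 SD of agonist-only control wells, with starting fluorescence near control levels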;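 note: agonist BAM8-22 given at a near maximal EC90 to ECmax level; peak minus minimum fluorescence divided by baseline after agonist addition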
# HEK293 Ca flux: MrgX1 antagonist counter-screen hit in parental HEK293 cells; shares compounds with MrgX1 antagonist; Fluo-4 calcium fluorescence, FDSS; fluorescence ratio F(max-min)/F0 at 10 µM; 4,000 tested, 2% active; AID 624111;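 active = duplicate-averaged calcium fluorescence ratio at least three times the standard deviation of buffer wells, a nonspecific response in parental cells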
# HEK293 Ca counter: counter-screen for MrgX1 allosteric activators: effect in parental HEK293 cells; parental HEK293 calcium flux, Fluo-4 fluorescence ratio; stronger effect = higher value; 4,000 tested, 0.4% active; shares compounds with MrgX1 antagonist; AID 624114; fluorescence ratio F(max-min)/F0 at 10 µM;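 active = calcium fluorescence ratio, averaged over duplicates, at least 3 SD of the buffer-well ratio, meaning a nonspecific response in receptor-free cells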;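 note: untransfected parental HEK293 lacking MrgX1 used as counterscreen for MrgX1 allosteric activators; fluorescence change taken during the second addition on a kinetic imager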
# HEK293 Ca cntr2: MrgX1 activator counter-screen hit in parental HEK293 cells | shares compounds with MrgX1 antagonist | Fluo-4 calcium fluorescence (FDSS); stronger effect = higher value | fluorescence ratio F(max-min)/F0 at 10 µM | 4,000 tested, 8.7% active;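 active = calcium fluorescence ratio at least three times the spread of buffer wells, meaning a non-specific response in parental cells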
# * hit, by the source's call; i = inactive; nt = not tested or not shown.
SMILES,RGS4 block,MrgX1 PAM,RGS4 pot,MrgX1 antagonist,MrgX1 ag,MrgX1 antag conf,HEK293 Ca flux,HEK293 Ca counter,HEK293 Ca cntr2
CCC(=O)Nc1ccc(NC(=S)NC(=O)Cc2ccccc2)cc1,i,i,i,i,i,nt,nt,nt,nt
COc1cccc(NC(=O)C(OC(=O)c2cnc(C)cn2)c2ccccc2)c1 (centres undefined),i,i,i,-6.2*,i,i,i,i,i
Cc1cc(NC(=O)CSc2nc3cc(Cl)ccc3c(=O)n2CC(C)C)no1,i,i,i,i,i,nt,nt,nt,nt
COc1ccc(/C=N/N=C2\SCC(=O)N2c2c(C)n(C)n(-c3ccccc3)c2=O)cc1OC,i,i,i,i,i,nt,nt,nt,nt
Cc1ccc(NC(=O)COC(=O)Cc2ccsc2)cc1S(=O)(=O)N1CCOCC1,i,i,i,-5.4*,i,i,i,i,i
Cc1cc(C(F)(F)F)c(C#N)c(SCC(=O)Nc2nc3ccccc3s2)n1,i,i,i,i,i,nt,nt,nt,nt
CC1=CC(C)(C)N(C(=O)CSc2nnc(N)s2)c2ccccc21,i,i,i,i,i,nt,nt,nt,nt
C[C@H](Nc1ncnc2sc3c(c12)CCC3)C(=O)O,i,i,i,i,i,nt,nt,nt,nt
Cc1ncc(CO)c2cc(S(=O)(=O)c3ccc(F)cc3)c(=O)oc12,i,i,i,i,i,nt,nt,nt,nt
COc1ccc(NS(=O)(=O)c2ccc(C(=O)N3CCN(Cc4ccccc4)CC3)cc2)cc1,i,i,i,-5.9*,i,i,i,i,i
CCOc1ccccc1Oc1cn[nH]c1-c1ccc(O)cc1O,i,i,i,i,i,nt,nt,nt,nt
CCN(Cc1ccccc1)C(=O)c1cccc(S(=O)(=O)N2CCN(Cc3ccccc3)CC2)c1,i,i,i,i,i,nt,nt,nt,nt
Cc1cccc(N2CCN(C(=O)c3cccc(N4C(=O)C5C6C=CC(C6)C5C4=O)c3)CC2C)c1 (centres undefined),i,i,i,i,i,nt,nt,nt,nt
CCOC(=O)C1(Cc2ccccc2)CCN(Cc2cnn(-c3ccccc3)c2)CC1,i,i,i,-6*,i,73%*,i,i,i
Cc1ccc2nc3sc(C(=O)N4CCCc5ccccc54)c(N)c3cc2c1,i,i,i,-5.7*,i,i,0.58*,i,i
COc1ccc(CN2CCN(C(=O)C3CCN(S(=O)(=O)c4cccs4)CC3)CC2)c(OC)c1OC,i,i,i,i,i,nt,nt,nt,nt
O=C1CCC(C(=O)NCc2cccnc2)N1 (centres undefined),i,i,i,i,i,nt,nt,nt,nt
CC(=O)c1cccc(NC(=O)Nc2ccc3c(c2)N(C)C(=O)CS3)c1,i,i,i,-9*,i,3.0%*,i,i,i
Cc1nc2ccc(S(=O)(=O)N(C)CC(=O)N3CCc4ccccc4C3)cc2s1,i,i,i,i,i,nt,nt,nt,nt
O=C(Nc1ccc(S(=O)(=O)N2CCc3ccccc32)cc1)c1ccco1,i,i,i,-4.8*,i,i,i,i,i
CCOC(=O)c1cc2c(=O)n3ccccc3nc2n(Cc2ccco2)c1=NC(=O)c1cccnc1,i,i,i,-15*,i,i,i,i,i
CC(=O)Nc1ccc2c(c1)CCCC2=O,i,i,i,-4.6*,i,77%*,i,i,i
Nn1c(Cc2cccc3ccccc23)nnc1SC1CCOC1=O (centres undefined),i,i,i,i,i,nt,nt,nt,nt
Cc1ccc(N(CC(=O)NCc2ccco2)C(=O)CNS(=O)(=O)c2ccc(F)cc2)c(C)c1,i,i,i,i,i,nt,nt,nt,nt
O=C(c1ccc(Cl)c(S(=O)(=O)N2CCCCCC2)c1)N1CCN(c2ccccc2O)CC1,i,i,i,-4.8*,i,80%*,i,i,i
SMILES,RGS4 block,MrgX1 PAM,RGS4 pot,MrgX1 antagonist,MrgX1 ag,MrgX1 antag conf,HEK293 Ca flux,HEK293 Ca counter,HEK293 Ca cntr2
CN=c1nc(-c2ccccc2)n(-c2ccccc2)s1,nt,i,nt,-4.9*,i,i,i,i,i
COc1ccc(-c2cc(C(=O)N(C)Cc3cccc(OC)c3OC)c3ccccc3n2)cc1OC,i,i,i,i,i,nt,nt,nt,nt
CCC(CC)C(=O)Nc1cccc(C(=O)N2CCCCCC2)c1,i,i,i,i,i,nt,nt,nt,nt
O=C(NNC(=S)Nc1ccc(F)cc1F)c1ccco1,i,i,i,i,i,nt,nt,nt,nt
O=C(c1ccc(Cl)c(S(=O)(=O)N2CCOCC2)c1)N1CCN(c2ccccc2)CC1,i,i,i,-4.6*,i,i,i,i,i
Cc1ccc(C(=O)Nc2ccncc2)cc1S(=O)(=O)N1CCOCC1,i,i,i,-4.6*,i,i,i,i,64*
Nc1cccnc1Sc1cc(Cl)c(Cl)cc1Cl,i,i,i,-6.5*,i,i,i,i,i
CC1=CC2(O)OCCN(CCO)C2=CC1=O (centres undefined),i,i,i,i,i,nt,nt,nt,nt
Cc1ccc(-c2cc(C(F)F)n3ncc(C(=O)Nc4c(C)nn(Cc5c(Cl)cccc5Cl)c4C)c3n2)cc1,i,i,i,i,i,nt,nt,nt,nt
NC(=S)Nc1cc2ccccc2c2ccccc12,i,i,i,-4.8*,i,i,i,i,i
COc1cc2cc(CN(CCO)S(=O)(=O)c3ccccc3Cl)c(=O)[nH]c2cc1OC,i,i,i,-7.7*,i,i,i,i,i
O=[N+]([O-])c1cc([N+](=O)[O-])c(Oc2ccc(Cl)c3cccnc23)cc1NN1CCCCC1,i,i,i,i,i,nt,nt,nt,nt
CCOc1cc2[nH]c(=S)n(C(C)C)c(=O)c2cc1OCC,i,i,i,i,i,nt,nt,nt,nt
COCCN(C(=O)c1ccco1)c1nnc(-c2ccc(OC)c(OC)c2)s1,i,i,i,i,i,nt,nt,nt,nt
CCCOC(=O)c1ccc(NC(=O)CC(C)(C)C)cc1,i,i,i,-4.5*,i,i,i,i,i
Cn1cnnc1SCC(=O)Nc1ccc(OC(F)F)cc1,i,i,i,-4.9*,i,84%*,i,i,i
COc1ccc(NC(=O)CN(C)C(=O)c2ccc(-c3ccccc3Cl)o2)cc1,i,i,i,-4.7*,i,i,i,i,i
O=C(c1ccccc1)c1c(O)nc(-c2ccccc2)n(-c2ccccc2)c1=O,i,i,i,-8*,i,i,i,i,i
